Laboratory results as given in article PMC7744997 (Clinical Infectious Diseases: An Official Publication of …, 2020).
Read-outs that look alike come from different tables or passages of the source.

Key:
[1] = assay type: in vivo, human
Outline: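 Population PK model built in adults and scaled to paediatrics, fitted to sparse heel- or finger-prick capillary samples. Weight-based oral doses were given once daily for 7 days in three age cohorts (≥6–≤24, 3–<6, >1–<3 months). Doses were escalated after data review committee assessment of PK and safety. AUC24h, Cmin and Cmax were estimated at day 1 and day 7, as mean with CV%.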

[2] = Safety/tolerability: adverse events in RSV-infected infants; assay type: in vivo, human
Outline: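 Adverse events were recorded over 28 days in infants given oral drug or placebo once daily for 7 days. Events were graded with the DMID Pediatric Toxicity Tables (November 2007), and the investigator judged relatedness to study drug. Events causing rehospitalisation were counted as serious. Vital signs, ECGs and physical examination were also done.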

RSV [3] = assay: RSV RNA viral load from nasal swabs by qRT-PCR in RSV-infected infants; assay type: in vivo, respiratory syncytial virus
Outline: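 Viral load was measured by quantitative real-time RT-PCR on midturbinate nasal swabs, taken over time during 7 days of once-daily oral dosing. After hospital discharge, no samples were taken until the day 7 visit. Results were expressed as median change from baseline.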

RSV infection = assay: Clinical course of RSV infection; assay type: in vivo, human; conditions: JNJ-8678 (combined)
Outline: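 Infants (>1 to ≤24 months, term-born, hospitalised ≤72 h before randomisation with PCR-confirmed RSV) got oral drug or placebo once daily for 7 days (4:1 randomisation) and were followed 28 days. Outcomes were hospital stay and time to clinical stability: the latest of end of supplemental oxygen, end of supplemental feeding, normal heart rate and normal respiratory rate. Times were shown as Kaplan-Meier curves. Clinician and caregivers completed PRESORS symptom questionnaires electronically.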

RSV-A and RSV-B strains = conditions: panel of laboratory-derived and clinically isolated RSV-A and RSV-B strains, in vitro; cited from earlier work
RSV [4] = conditions: healthy volunteers, 75–500 mg once daily for 7 days; cited from earlier work
[5] = cohort 1a (≥6 to ≤24 mo), 2 mg/kg QD oral, n=4, Day 1
[6] = cohort 1a (≥6 to ≤24 mo), 2 mg/kg QD oral, n=4, Day 7
[7] = cohort 1b (≥6 to ≤24 mo), 6 mg/kg QD oral, n=4, Day 1
[8] = cohort 1b (≥6 to ≤24 mo), 6 mg/kg QD oral, n=4, Day 7
[9] = cohort 1c (≥6 to ≤24 mo), 8 mg/kg QD oral, n=4, Day 1
[10] = cohort 1c (≥6 to ≤24 mo), 8 mg/kg QD oral, n=4, Day 7
[11] = cohort 2a (≥3 to <6 mo), 1.5 mg/kg QD oral, n=4, Day 1
[12] = cohort 2a (≥3 to <6 mo), 1.5 mg/kg QD oral, n=4, Day 7
[13] = cohort 2b (≥3 to <6 mo), 4.5 mg/kg QD oral, n=4, Day 1
[14] = cohort 2b (≥3 to <6 mo), 4.5 mg/kg QD oral, n=4, Day 7
[15] = cohort 2c (≥3 to <6 mo), 6 mg/kg QD oral, n=1, Day 1
[16] = cohort 2c (≥3 to <6 mo), 6 mg/kg QD oral, n=1, Day 7
[17] = cohort 3a (>1 to <3 mo), 1 mg/kg QD oral, n=4, Day 1
[18] = cohort 3a (>1 to <3 mo), 1 mg/kg QD oral, n=4, Day 7
[19] = cohort 3b (>1 to <3 mo), 3 mg/kg QD oral, n=4, Day 1
[20] = cohort 3b (>1 to <3 mo), 3 mg/kg QD oral, n=4, Day 7
[21] = cohort 3c (>1 to <3 mo), 5 mg/kg QD oral, n=4, Day 1
[22] = cohort 3c (>1 to <3 mo), 5 mg/kg QD oral, n=4, Day 7
[23] = cohort 1d (≥6 to ≤24 mo), 9 mg/kg QD oral, n=4, Day 1
[24] = cohort 1d (≥6 to ≤24 mo), 9 mg/kg QD oral, n=4, Day 7

CS(=O)(=O)CCCn1c(Cn2c(=O)n(CC(F)(F)F)c3ccncc32)cc2cc(Cl)ccc21 [JNJ-53718678]
Mean AUC24h (CV%) [1, 5]: 6047.2 (17.5) ng × h/mL
Mean Cmax (CV%) [1, 5]: 546.8 (35.7) ng/mL
Mean Cmin (CV%) [1, 5]: 81.4 (58.8) ng/mL
Mean AUC24h (CV%) [1, 6]: 7738.8 (27.4) ng × h/mL
Mean Cmax (CV%) [1, 6]: 721.3 (31.2) ng/mL
Mean Cmin (CV%) [1, 6]: 114.0 (77.7) ng/mL
Mean Cmax (CV%) [1, 7]: 1960.5 (58.1) ng/mL
Mean Cmin (CV%) [1, 7]: 155.5 (89.3) ng/mL
Mean Cmax (CV%) [1, 8]: 3304.2 (12.3) ng/mL
Mean Cmin (CV%) [1, 8]: 225.7 (66.5) ng/mL
Mean Cmax (CV%) [1, 9]: 3346.9 (13.0) ng/mL
Mean Cmin (CV%) [1, 9]: 244.1 (90.4) ng/mL
Mean Cmax (CV%) [1, 10]: 4298.8 (11.2) ng/mL
Mean Cmin (CV%) [1, 10]: 323.9 (95.7) ng/mL
Target exposures ([1]; cohort 1c, ≥6–≤24 months, 8 mg/kg QD, AUC24h similar to adults): Cmin and Cmax target exposures were not reached
Mean AUC24h (CV%) [1, 11]: 6658.4 (25.6) ng × h/mL
Mean Cmax (CV%) [1, 11]: 727.5 (68.7) ng/mL
Mean Cmin (CV%) [1, 11]: 88.3 (39.2) ng/mL
Mean AUC24h (CV%) [1, 12]: 8620.9 (17.3) ng × h/mL
Mean Cmax (CV%) [1, 12]: 938.0 (53.3) ng/mL
Mean Cmin (CV%) [1, 12]: 124.0 (49.1) ng/mL
Mean Cmax (CV%) [1, 13]: 2533.2 (25.0) ng/mL
Mean Cmin (CV%) [1, 13]: 319.8 (16.9) ng/mL
Mean Cmax (CV%) [1, 14]: 3021.8 (41.2) ng/mL
Mean Cmin (CV%) [1, 14]: 363.0 (18.9) ng/mL
Mean Cmax (CV%) [1, 15]: 2556.8 (…) ng/mL
Mean Cmin (CV%) [1, 15]: 428.6 (…) ng/mL
Mean Cmax (CV%) [1, 16]: 3131.0 (…) ng/mL
Mean Cmin (CV%) [1, 16]: 517.3 (…) ng/mL
Mean AUC24h (CV%) ([1]; cohort 2c (≥3 to <6 mo), 6 mg/kg QD oral, n=1, Day 7, listed as JNJ-8678, 6 mg/kg): 34 980 ng × h/mL
Mean AUC24h (CV%) [1, 17]: 4495.6 (4.8) ng × h/mL
Mean Cmax (CV%) [1, 17]: 374.2 (18.5) ng/mL
Mean Cmin (CV%) [1, 17]: 72.6 (41.1) ng/mL
Mean AUC24h (CV%) [1, 18]: 5827.0 (12.3) ng × h/mL
Mean Cmax (CV%) [1, 18]: 498.0 (13.2) ng/mL
Mean Cmin (CV%) [1, 18]: 100.9 (46.3) ng/mL
Mean Cmax (CV%) [1, 19]: 958.2 (15.2) ng/mL
Mean Cmin (CV%) [1, 19]: 342.9 (14.3) ng/mL
Mean Cmax (CV%) [1, 20]: 1671.2 (14.6) ng/mL
Mean Cmin (CV%) [1, 20]: 650.2 (15.5) ng/mL
Mean Cmax (CV%) [1, 21]: 1866.6 (51.7) ng/mL
Mean Cmin (CV%) [1, 21]: 458.7 (54.9) ng/mL
Mean Cmax (CV%) [1, 22]: 3001.8 (25.1) ng/mL
Mean Cmin (CV%) [1, 22]: 929.0 (62.1) ng/mL
Mean AUC24h (CV%) ([1]; cohort 3c (>1 to <3 mo), 5 mg/kg QD oral, n=4, Day 7, listed as JNJ-8678, 5 mg/kg): 39 627 ng × h/mL
Mean Cmax (CV%) [1, 23]: 2371.8 (70.8) ng/mL
Mean Cmin (CV%) [1, 23]: 333.2 (62.3) ng/mL
Mean Cmax (CV%) [1, 24]: 3389.4 (52.9) ng/mL
Mean Cmin (CV%) [1, 24]: 615.9 (75.2) ng/mL
Mean AUC24h (CV%) ([1]; cohort 1d (≥6 to ≤24 mo), 9 mg/kg QD oral, n=4, Day 7, listed as JNJ-8678, 9 mg/kg): 35 840 ng × h/mL
SAE bronchiolitis ([2]; 1/12, cohort 1b, mid-dose, 6 mg/kg QD): 8%
Any AE ([2]; All cohorts, n=37): 28 (76) no. (%)
Any AE possibly related to placebo/JNJ-53718678 ([2]; All cohorts, n=37): 11 (30) no. (%)
Any AE probably related to placebo/JNJ-53718678 ([2]; All cohorts, n=37): 1 (3) no. (%)
Any worst grade 1 or 2 AE ([2]; All cohorts, n=37): 28 (76) no. (%)
Any worst grade 3 or 4 AE ([2]; All cohorts, n=37): 1 (3) no. (%)
Soft feces (AE) ([2]; All cohorts, n=37): 7 (19) no. (%)
URTI (AE) ([2]; All cohorts, n=37): 8 (22) no. (%)
Vomiting (AE) ([2]; All cohorts, n=37): 8 (22) no. (%)
Serious AE ([2]; All cohorts, n=37, serious due to rehospitalization, not related to study drug): 2 (5) no. (%)
Any AE ([2]; High (cohorts 1d,2c,3c), n=9): 7 (78) no. (%)
Any AE possibly related to placebo/JNJ-53718678 ([2]; High (cohorts 1d,2c,3c), n=9): 2 (22) no. (%)
Any AE probably related to placebo/JNJ-53718678 ([2]; High (cohorts 1d,2c,3c), n=9): 0 no. (%)
Any worst grade 1 or 2 AE ([2]; High (cohorts 1d,2c,3c), n=9): 7 (78) no. (%)
Any worst grade 3 or 4 AE ([2]; High (cohorts 1d,2c,3c), n=9): 0 no. (%)
Serious AE ([2]; High (cohorts 1d,2c,3c), n=9): 0 no. (%)
Soft feces (AE) ([2]; High (cohorts 1d,2c,3c), n=9): 0 no. (%)
URTI (AE) ([2]; High (cohorts 1d,2c,3c), n=9): 3 (33) no. (%)
Vomiting (AE) ([2]; High (cohorts 1d,2c,3c), n=9): 4 (44) no. (%)
Any AE ([2]; Low (cohorts 1a,2a,3a), n=12): 9 (75) no. (%)
Any AE possibly related to placebo/JNJ-53718678 ([2]; Low (cohorts 1a,2a,3a), n=12): 3 (25) no. (%)
Any AE probably related to placebo/JNJ-53718678 ([2]; Low (cohorts 1a,2a,3a), n=12): 0 no. (%)
Any worst grade 1 or 2 AE ([2]; Low (cohorts 1a,2a,3a), n=12): 9 (75) no. (%)
Any worst grade 3 or 4 AE ([2]; Low (cohorts 1a,2a,3a), n=12): 0 no. (%)
Soft feces (AE) ([2]; Low (cohorts 1a,2a,3a), n=12): 2 (17) no. (%)
URTI (AE) ([2]; Low (cohorts 1a,2a,3a), n=12): 1 (8) no. (%)
Vomiting (AE) ([2]; Low (cohorts 1a,2a,3a), n=12): 0 no. (%)
Any AE ([2]; Mid (cohorts 1b,2b,3b), n=12): 10 (83) no. (%)
Any AE possibly related to placebo/JNJ-53718678 ([2]; Mid (cohorts 1b,2b,3b), n=12): 4 (33) no. (%)
Any AE probably related to placebo/JNJ-53718678 ([2]; Mid (cohorts 1b,2b,3b), n=12): 1 (8) no. (%)
Any worst grade 1 or 2 AE ([2]; Mid (cohorts 1b,2b,3b), n=12): 10 (83) no. (%)
Any worst grade 3 or 4 AE ([2]; Mid (cohorts 1b,2b,3b), n=12): 1 (8) no. (%)
Soft feces (AE) ([2]; Mid (cohorts 1b,2b,3b), n=12): 3 (25) no. (%)
URTI (AE) ([2]; Mid (cohorts 1b,2b,3b), n=12): 4 (33) no. (%)
Vomiting (AE) ([2]; Mid (cohorts 1b,2b,3b), n=12): 3 (25) no. (%)
Any AE ([2]; Mid-high (cohort 1c), n=4): 2 (50) no. (%)
Any AE possibly related to placebo/JNJ-53718678 ([2]; Mid-high (cohort 1c), n=4): 2 (50) no. (%)
Any AE probably related to placebo/JNJ-53718678 ([2]; Mid-high (cohort 1c), n=4): 0 no. (%)
Any worst grade 1 or 2 AE ([2]; Mid-high (cohort 1c), n=4): 2 (50) no. (%)
Any worst grade 3 or 4 AE ([2]; Mid-high (cohort 1c), n=4): 0 no. (%)
Serious AE ([2]; Mid-high (cohort 1c), n=4): 0 no. (%)
Soft feces (AE) ([2]; Mid-high (cohort 1c), n=4): 2 (50) no. (%)
URTI (AE) ([2]; Mid-high (cohort 1c), n=4): 0 no. (%)
Vomiting (AE) ([2]; Mid-high (cohort 1c), n=4): 1 (25) no. (%)
Patients with AEs considered at least possibly related to JNJ-8678 ([2]; all JNJ-8678, 11/37): 30%
Grade 3 AEs (bronchiolitis, reported as serious AE), number ([2]; all JNJ-8678, n=37): 1
Tolerability in RSV-infected infants ([2]; oral, once daily for 7 days): well tolerated
Deaths, grade 4 AEs, AEs leading to discontinuation ([2]; whole study): No deaths, grade 4 AEs, or AEs leading to study discontinuation or permanent discontinuation of study drug were reported
Dose-response relationship for antiviral effects (RSV [3]; across JNJ-8678 dose levels): no clear dose-response relationship was observed
Reduction in viral load compared with placebo (RSV [3]; all doses combined): greater reduction in viral load with JNJ-8678 than placebo
Median RSV viral load change from baseline (RSV [3]; by day 3, all JNJ-8678 doses combined): −1.98 log10 copies/mL
Median time to clinical stability following the start of study treatment (RSV infection; placebo 56.7 hours): 47.4 h
Median length of hospital stay (RSV infection; placebo 77.5 hours): 77.7 h
Time after which all patients were clinically stable (RSV infection; placebo 121.1 hours): 123.5 h
Maximum length of hospital stay observed (RSV infection; placebo 144.5 hours): 150.4 h
50% effective concentration (RSV-A and RSV-B strains): 0.09 to 9.50 ng/mL
Effect on viral load and clinical disease severity (RSV [4]): substantially reduced both viral load and clinical disease severity
